The text below walks through data of ChEMBL document CHEMBL1255466, “Nucleotide selectivity of antibiotic kinases” (Antimicrob Agents Chemother, 2010).

Assay [1] is described as follows: Ratio of Kcat to Km for macrolide 2'-phosphotransferase 1 by PK/LDH-coupled assay in presence of ATP. In a few lines:
(§1)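 His6-tagged kinase purified by Ni-NTA. […] Nucleotide (ATP or GTP) was varied to start; A340 followed 5 min. Linear initial rates were fitted by nonlinear least squares.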

A short description of assay [2]: Activity at macrolide 2'-phosphotransferase 1 by PK/LDH-coupled assay in presence of GTP. In a few lines: as §1
A short description of assay [3]: Activity at macrolide 2'-phosphotransferase 1 by PK/LDH-coupled assay in presence of ATP. In a few lines:
as §1

Assay [4] in a line: Activity at macrolide 2'-phosphotransferase 1 by PK/LDH-coupled assay. In outline:
(§2)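 Macrolide substrate was varied in the PK/LDH-coupled system (HEPES pH 7.5, KCl, MgCl2, NADH, PEP), with fixed 0.2 mM GTP as donor. Antibiotic was preincubated with enzyme 5 min at 37°C, the reaction was started with nucleotide, and NADH oxidation was read at 340 nm for 5 min. Initial rates were fitted to Michaelis-Menten, or to a substrate-inhibition equation where it applied.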

Assay [5] can be described thus: Ratio of Kcat to Km for macrolide 2'-phosphotransferase 1 by PK/LDH-coupled assay in presence of GTP. In a few lines:
as §1

The nature of assay [6]: Ratio of Kcat to Km for macrolide 2'-phosphotransferase 1 by PK/LDH-coupled assay. In a few lines: as §2
A short description of assay [7]: Inhibition of macrolide 2'-phosphotransferase 1 by PK/LDH-coupled assay.
Assay [8] can be described thus: Inhibition of APH(3')-3a by PK/LDH-coupled assay. In outline:
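N-terminally His6-tagged kinase, purified on Ni-NTA. Antibiotic at saturating level, preincubated 5 min at 37°C. Started with ATP or GTP held at Km. AMPPNP or GMPPNP added as 2-fold dilutions. NADH oxidation read at 340 nm over 5 min. IC50 fitted, then converted to Ki.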

The nature of assay [9]: Ratio of Kcat to Km for APH(3')-3a by PK/LDH-coupled assay in presence of ATP. In outline:
as §1

Assay [10] in a line: Activity at APH(3')-3a by PK/LDH-coupled assay in presence of ATP. In a few lines:
as §1

The Km is the substrate concentration at which the rate is half of its maximum. The kcat is the maximal rate divided by the concentration of active sites. With `CC[C@H]1OC(=O)[C@H](C)[C@@H](O[C@H]2C[C@@](C)(OC)[C@@H](O)[C@H](C)O2)[C@H](C)[C@@H](O[C@@H]2O[C@H](C)C[C@H](N(C)C)[C@H]2O)[C@](C)(O)C[C@@H](C)C(=O)[C@H](C)[C@@H](O)[C@]1(C)O`, the kcat/Km came out at 1.16 ×10¹ /s/M in assay [1], 1.07 ×10⁴ /s/M in assay [5] and 7.52 ×10³ /s/M in assay [6]. The Km in [2] amounted to 59.2 µM; in assay [3] it was 1890 µM; in assay [4], 37.2 µM. The kcat in [2] is 0.634 s⁻¹; in assay [3], 0.022 s⁻¹; in [4], 0.279 s⁻¹.
Consider `CC[C@H]1OC(=O)[C@H](C)[C@@H](O[C@H]2C[C@@](C)(OC)[C@@H](O)[C@H](C)O2)[C@H](C)[C@@H](O[C@@H]2O[C@H](C)C[C@H](N(C)C)[C@H]2O)[C@](C)(OC)C[C@@H](C)C(=O)[C@H](C)[C@@H](O)[C@]1(C)O`, for which, in assay [4], the Km was determined as 45.9 µM and the kcat turned out to be 0.311 s⁻¹. The kcat/Km in [6] stood at 6.77 ×10³ /s/M.
As usually defined, the Ki is the dissociation constant of the complex between target and ligand, obtained from inhibition or displacement. `Nc1ncnc2c1ncn2[C@@H]1O[C@H](COP(=O)(O)OP(=O)(O)NP(=O)(O)O)[C@@H](O)[C@H]1O`: the Ki result is “Not Active” in assay [7] and 14.2 µM in assay [8] (read-out: Ki).
On to `CC[C@H]1OC(=O)[C@H](C)[C@@H](O[C@H]2C[C@@](C)(OC)[C@@H](O)[C@H](C)O2)[C@H](C)[C@@H](O[C@@H]2O[C@H](C)C[C@H](N(C)C)[C@H]2O)[C@](C)(O)C[C@@H](C)CN(C)[C@H](C)[C@@H](O)[C@]1(C)O`, for which, in [4], the Km came to 27.7 µM and the kcat was determined as 0.292 s⁻¹. In addition, in assay [6], the kcat/Km amounted to 1.05 ×10⁴ /s/M.
As for `NC[C@@H]1O[C@H](O[C@H]2[C@@H](O)[C@H](O[C@@H]3[C@@H](O)[C@H](N)C[C@H](N)[C@H]3O[C@H]3O[C@H](CN)[C@@H](O)[C@H](O)[C@H]3N)O[C@@H]2CO)[C@H](N)[C@@H](O)[C@@H]1O`, the kcat/Km in [9] is 1.5 ×10⁵ /s/M. In assay [10], the Michaelis-Menten constant (Km) came to 10.6 µM and the kcat is 1.59 s⁻¹.
Turning to `CC[C@H]1OC(=O)C[C@@H](O)[C@H](C)[C@@H](O[C@@H]2O[C@H](C)[C@@H](O[C@H]3C[C@@](C)(O)[C@@H](O)[C@H](C)O3)[C@H](N(C)C)[C@H]2O)[C@@H](CC=O)C[C@@H](C)C(=O)/C=C/C(C)=C/[C@@H]1CO[C@@H]1O[C@H](C)[C@@H](O)[C@@H](OC)[C@H]1OC`, in [4], the Km stood at 131 µM and the kcat worked out at 0.174 s⁻¹. In addition, the kcat/Km in assay [6] turned out to be 1.33 ×10³ /s/M.
For SPIRAMYCIN, in that order: 478 µM, 0.2 s⁻¹ and 4.19 ×10² /s/M.
Consider `CC[C@H]1OC(=O)[C@H](C)C(=O)[C@H](C)[C@@H](O[C@@H]2O[C@H](C)C[C@H](N(C)C)[C@H]2O)[C@](C)(OC)C[C@@H](C)C(=O)[C@H](C)[C@H]2N(CCCCn3cnc(-c4cccnc4)c3)C(=O)O[C@]12C`, for which, in assay [4], the Michaelis constant (Km) stood at 7.4 µM and the kcat stood at 0.152 s⁻¹. Also, the kcat/Km in [6] came out at 2.07 ×10⁴ /s/M. In assay [7], the affinity corresponds to a Ki of 622 µM.
On to `Nc1nc2c(ncn2[C@@H]2O[C@H](COP(=O)(O)OP(=O)(O)NP(=O)(O)O)[C@@H](O)[C@H]2O)c(=O)[nH]1` [PHOSPHOAMINOPHOSPHONIC ACID GUANYLATE ESTER], for which the Ki entry in assay [8] is listed as “Not Active”.
